Test results taken from ChEMBL document CHEMBL4406821, “Novel dual inhibitors targeting CDK4 and VEGFR2 synergistically suppressed cancer progression and angiogenesis” (Eur J Med Chem, 2019).
Activity calls are given as the source filed them. The rule behind the calls is not given here.

Assays:
[1] = molecular target: RAC-alpha serine/threonine-protein kinase (Homo sapiens) (UniProt P31749); assay: Inhibition of recombinant human PKBalpha at 1 uM using as CKRREILSRRPSYRK substrate incubated for 60 mins in presence of [gamma-33P]-ATP by scintillation counting method relative to control
[2] = Half life in Sprague-Dawley rat at 10 mg/kg, po by HPLC-MS analysis; type: ADME, organism-based; details: in vivo
In short: (§1)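 Rats fitted with jugular vein catheters for serial blood sampling. Compound dissolved in saline with 5% (v/v) DMSO and given as a single 10 mg/kg dose iv or po after an overnight fast, n = 5 per group. Plasma isolated at once and measured by HPLC with tandem MS detection. Parameters derived by noncompartmental fitting.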

[3] = test system: Fibroblast growth factor receptor 2 (Homo sapiens), P21802 [N549H]; assay: Inhibition of recombinant human FGFR2 N549H mutant (456 to 770 residues) at 1 uM using GGEEEEYFELVKKKK as substrate incubated for 40 mins in presence of [gamma-33P]-ATP by scintillation counting method relative to control
[4] = n-octanol/water partition coefficient, log P of the compound by shake flask method based HPLC analysis; type: physicochemical
[5] = molecular target: Tyrosine-protein kinase Fyn (Homo sapiens) (UniProt P06241); assay: Inhibition of recombinant full length human FYN at 1 uM using KVEKIGEGTYGVVYK as substrate incubated for 40 mins in presence of [gamma-33P]-ATP by scintillation counting method relative to control
In short: (§2)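 Kinase panel profiling at 1 μM performed by Eurofins KinaseProfiler; percent inhibition reported as mean of two independent experiments.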

[6] = molecular target: Ephrin type-A receptor 7 (Homo sapiens) (UniProt Q15375); assay: Inhibition of recombinant human EPhA7 (613 to 909 residues) at 1 uM using KTFCGTPEYLAPEVRREPRILSEEEQEMFRDFDYIADWC as substrate incubated for 40 mins in presence of [gamma-33P]-ATP by scintillation counting method relative to control
[7] = molecular target: Casein kinase 2 (Homo sapiens) (UniProt P67870+P68400+P19784+Q8NEV1); assay: Inhibition of recombinant full length human CK2 expressed in insect Sf21 cells at 1 uM using CK2 substrate peptide as substrate incubated for 40 mins in presence of [gamma-33P]-ATP by scintillation counting method relative to control; in short: as §2
[8] = Clearance in Sprague-Dawley rat at 10 mg/kg, po by HPLC-MS analysis; type: ADME, organism-based; details: in vivo; in short: as §1
[9] = molecular target: Serine/threonine-protein kinase VRK2 (Homo sapiens) (UniProt Q86Y07); assay: Inhibition of recombinant human VRK2 (1 to 336 residues) at 1 uM using casein as substrate incubated for 40 mins in presence of [gamma-33P]-ATP by scintillation counting method relative to control
In short: (§3)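 Tested at a single 1 uM in an outsourced commercial kinase-profiling panel, read as percent inhibition. Each value is the mean of two independent experiments.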

[10] = test system: Proto-oncogene tyrosine-protein kinase receptor Ret (Homo sapiens), P07949 [V804M]; assay: Inhibition of recombinant human RET V804M mutant (658 to end residues) at 1 uM using KKKVSRSGLYRSPSMPENLNRPR as substrate incubated for 40 mins in presence of [gamma-33P]-ATP by scintillation counting method relative to control
MDA-MB-231 = assay: Induction of apoptosis in human MDA-MB-231 cells assessed as decrease in Ki67 expression at 20 to 40 nM incubated for 48 hrs by Western blot analysis; type: functional, cell-based
In short: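 Cells were treated for 48 h, washed three times with PBS, and lysed in RIPA buffer. Immunoblots used anti-Rb, anti-phospho-Rb, anti-Ki67 and anti-Bcl-2 (each 1:1000), with β-actin as loading control.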

[11] = Tmax in Sprague-Dawley rat at 10 mg/kg, po by HPLC-MS analysis; type: ADME, organism-based; details: in vivo
[12] = molecular target: Protein kinase C gamma type (Homo sapiens) (UniProt P05129); assay: Inhibition of recombinant human full length PKCgamma at 1 uM using histone H1 as substrate incubated for 40 mins in presence of [gamma-33P]-ATP by scintillation counting method relative to control
CDK4/Cyclin D3 = CDK4/Cyclin D3 (Homo sapiens, UniProt P11802); assay: Inhibition of recombinant full length human CDK4/Cyclin D3 using Rb-fragmen as substrate incubated for 40 mins by [gamma-33P]-ATP based radiometric assay; type: protein-complex assay
[13] = molecular target: Protein-tyrosine kinase 6 (Homo sapiens) (UniProt Q13882); assay: Inhibition of recombinant full length human BRK at 1 uM using poly(Glu, Tyr) 4:1 as substrate incubated for 40 mins in presence of [gamma-33P]-ATP by scintillation counting method relative to control; in short: as §2
[14] = test system: Mast/stem cell growth factor receptor Kit (Homo sapiens), P10721 [D816V]; assay: Inhibition of recombinant human cKIT D816V mutant (544 to end residues) at 1 uM using poly(Glu, Tyr) 4:1 as substrate incubated for 40 mins in presence of [gamma-33P]-ATP by scintillation counting method relative to control; in short: as §3
Saccharomyces cerevisiae = assay: Inhibition of recombinant fungi CK1 (2 to 298 residues) at 1 uM using KRRRALS(p)VAS as substrate incubated for 40 mins in presence of [gamma-33P]-ATP by scintillation counting method relative to control; in short: as §2
[15] = molecular target: Ephrin type-B receptor 4 (Homo sapiens) (UniProt P54760); assay: Inhibition of recombinant human EPhB4 (561 to end residues) at 1 uM using poly (Glu, Tyr) 4:1 as substrate incubated for 40 mins in presence of [gamma-33P]-ATP by scintillation counting method relative to control
[16] = molecular target: Ephrin type-A receptor 2 (Homo sapiens) (UniProt P29317); assay: Inhibition of recombinant human EPhA2 (596 to 900 residues) at 1 uM using poly(Glu, Tyr) 4:1as substrate incubated for 40 mins in presence of [gamma-33P]-ATP by scintillation counting method relative to control
[17] = molecular target: Ribosomal protein S6 kinase alpha-1 (Homo sapiens) (UniProt Q15418); assay: Inhibition of recombinant human full length RSK1 at 1 uM using KKKNRTLSVA as substrate incubated for 40 mins in presence of [gamma-33P]-ATP by scintillation counting method relative to control; in short: as §3
[18] = molecular target: Fibroblast growth factor receptor 3 (Homo sapiens) (UniProt P22607); assay: Inhibition of recombinant human FGFR3 (447 to 761 residues) at 1 uM using poly(Glu, Tyr) 4:1 as substrate incubated for 40 mins in presence of [gamma-33P]-ATP by scintillation counting method relative to control; in short: as §3
[19] = molecular target: Serine/threonine-protein kinase VRK1 (Homo sapiens) (UniProt Q99986); assay: Inhibition of recombinant human VRK1 at 1 uM incubated for 40 mins in presence of [gamma-33P]-ATP by scintillation counting method relative to control
Serine/threonine-protein kinase VRK1 (Homo sapiens), sequence (Q99986 whole entry): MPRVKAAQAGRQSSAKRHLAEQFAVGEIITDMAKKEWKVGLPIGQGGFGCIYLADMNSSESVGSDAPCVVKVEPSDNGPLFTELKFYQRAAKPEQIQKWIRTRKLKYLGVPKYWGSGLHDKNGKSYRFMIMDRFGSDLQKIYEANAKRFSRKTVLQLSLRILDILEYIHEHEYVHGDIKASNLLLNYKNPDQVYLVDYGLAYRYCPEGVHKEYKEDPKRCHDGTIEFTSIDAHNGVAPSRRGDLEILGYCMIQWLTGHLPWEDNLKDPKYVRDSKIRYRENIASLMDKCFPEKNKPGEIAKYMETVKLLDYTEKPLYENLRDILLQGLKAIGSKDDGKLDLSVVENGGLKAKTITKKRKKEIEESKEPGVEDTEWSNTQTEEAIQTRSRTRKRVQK

Ephrin type-A receptor 2 (Homo sapiens), sequence (P29317 whole entry, the tested form may be a part): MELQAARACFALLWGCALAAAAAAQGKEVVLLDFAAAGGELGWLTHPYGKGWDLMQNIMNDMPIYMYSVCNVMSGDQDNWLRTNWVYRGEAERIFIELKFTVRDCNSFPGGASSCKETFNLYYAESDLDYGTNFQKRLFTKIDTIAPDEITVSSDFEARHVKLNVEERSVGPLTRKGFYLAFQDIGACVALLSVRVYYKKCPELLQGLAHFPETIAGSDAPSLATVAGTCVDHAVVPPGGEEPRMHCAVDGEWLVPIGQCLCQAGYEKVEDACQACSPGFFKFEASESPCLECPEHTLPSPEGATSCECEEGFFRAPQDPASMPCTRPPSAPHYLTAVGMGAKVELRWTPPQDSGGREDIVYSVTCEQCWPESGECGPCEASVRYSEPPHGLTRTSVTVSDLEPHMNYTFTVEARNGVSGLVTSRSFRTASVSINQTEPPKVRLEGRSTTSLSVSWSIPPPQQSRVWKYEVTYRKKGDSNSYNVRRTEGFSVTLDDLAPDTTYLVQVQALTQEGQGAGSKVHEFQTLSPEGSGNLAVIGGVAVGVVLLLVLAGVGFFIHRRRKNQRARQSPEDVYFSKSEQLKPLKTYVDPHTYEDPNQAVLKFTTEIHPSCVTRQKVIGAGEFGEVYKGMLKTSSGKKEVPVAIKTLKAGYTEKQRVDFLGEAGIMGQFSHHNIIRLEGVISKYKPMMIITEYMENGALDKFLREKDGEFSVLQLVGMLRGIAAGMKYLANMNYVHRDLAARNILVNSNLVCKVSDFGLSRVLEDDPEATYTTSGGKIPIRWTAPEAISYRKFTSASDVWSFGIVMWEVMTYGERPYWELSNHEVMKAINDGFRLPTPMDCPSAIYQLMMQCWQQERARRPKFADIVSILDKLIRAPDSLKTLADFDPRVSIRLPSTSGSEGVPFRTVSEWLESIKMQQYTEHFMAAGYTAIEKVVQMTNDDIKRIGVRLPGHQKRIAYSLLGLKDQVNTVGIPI
CDK4/Cyclin D3, sequence (P11802 whole entry): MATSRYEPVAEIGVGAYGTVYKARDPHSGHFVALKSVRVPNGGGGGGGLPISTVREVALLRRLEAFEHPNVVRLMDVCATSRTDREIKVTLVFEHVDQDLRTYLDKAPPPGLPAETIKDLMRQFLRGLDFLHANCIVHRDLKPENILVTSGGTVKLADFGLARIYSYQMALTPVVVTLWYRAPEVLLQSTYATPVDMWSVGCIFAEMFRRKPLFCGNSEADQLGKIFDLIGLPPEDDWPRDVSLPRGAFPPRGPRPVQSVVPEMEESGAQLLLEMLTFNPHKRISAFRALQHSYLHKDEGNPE
CDK4/Cyclin D3, sequence (P30281 whole entry, further chain): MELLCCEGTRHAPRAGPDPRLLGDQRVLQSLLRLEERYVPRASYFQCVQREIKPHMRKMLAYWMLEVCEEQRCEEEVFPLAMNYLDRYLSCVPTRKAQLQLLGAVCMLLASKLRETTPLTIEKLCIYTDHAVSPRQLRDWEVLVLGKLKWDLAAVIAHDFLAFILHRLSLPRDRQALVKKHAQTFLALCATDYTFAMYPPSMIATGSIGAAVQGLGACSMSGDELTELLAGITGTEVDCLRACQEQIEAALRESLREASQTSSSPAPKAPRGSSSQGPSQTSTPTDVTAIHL
RAC-alpha serine/threonine-protein kinase (Homo sapiens), sequence (P31749 whole entry): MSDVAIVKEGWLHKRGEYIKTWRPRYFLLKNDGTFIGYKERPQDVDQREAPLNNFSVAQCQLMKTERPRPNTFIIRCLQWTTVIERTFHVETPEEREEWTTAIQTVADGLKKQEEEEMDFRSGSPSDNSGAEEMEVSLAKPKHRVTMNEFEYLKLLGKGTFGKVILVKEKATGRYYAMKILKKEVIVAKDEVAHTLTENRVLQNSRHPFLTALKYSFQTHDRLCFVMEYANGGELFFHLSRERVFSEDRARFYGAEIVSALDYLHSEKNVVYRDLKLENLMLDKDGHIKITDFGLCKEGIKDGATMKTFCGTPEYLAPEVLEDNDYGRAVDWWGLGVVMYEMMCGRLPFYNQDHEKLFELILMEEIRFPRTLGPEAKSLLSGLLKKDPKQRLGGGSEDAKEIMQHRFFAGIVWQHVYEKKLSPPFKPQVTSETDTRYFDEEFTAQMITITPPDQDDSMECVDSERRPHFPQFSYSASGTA
Fibroblast growth factor receptor 3 (Homo sapiens), sequence (P22607 23-806 limits assumed): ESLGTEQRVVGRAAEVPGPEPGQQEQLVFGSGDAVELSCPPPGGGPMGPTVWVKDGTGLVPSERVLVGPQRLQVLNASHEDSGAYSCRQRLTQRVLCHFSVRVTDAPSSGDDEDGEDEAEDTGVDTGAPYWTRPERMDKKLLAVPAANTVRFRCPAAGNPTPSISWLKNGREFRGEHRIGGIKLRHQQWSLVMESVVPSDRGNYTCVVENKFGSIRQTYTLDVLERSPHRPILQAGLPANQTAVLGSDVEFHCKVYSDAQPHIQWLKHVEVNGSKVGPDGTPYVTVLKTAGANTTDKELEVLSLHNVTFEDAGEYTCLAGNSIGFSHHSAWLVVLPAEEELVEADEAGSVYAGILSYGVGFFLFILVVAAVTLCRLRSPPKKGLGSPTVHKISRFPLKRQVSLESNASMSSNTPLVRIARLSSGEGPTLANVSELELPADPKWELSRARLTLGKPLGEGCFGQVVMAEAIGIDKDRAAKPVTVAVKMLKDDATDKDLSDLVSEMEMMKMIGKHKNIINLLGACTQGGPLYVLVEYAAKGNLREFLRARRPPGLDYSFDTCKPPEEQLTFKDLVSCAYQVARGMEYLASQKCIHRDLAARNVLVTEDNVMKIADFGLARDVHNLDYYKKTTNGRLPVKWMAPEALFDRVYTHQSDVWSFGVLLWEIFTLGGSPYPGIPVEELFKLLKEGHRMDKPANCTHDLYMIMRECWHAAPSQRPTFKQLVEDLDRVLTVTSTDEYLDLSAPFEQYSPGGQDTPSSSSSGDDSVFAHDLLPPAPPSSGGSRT
Mast/stem cell growth factor receptor Kit (Homo sapiens), P10721 [D816V], sequence (P10721 whole entry D816V, the tested form may be a part): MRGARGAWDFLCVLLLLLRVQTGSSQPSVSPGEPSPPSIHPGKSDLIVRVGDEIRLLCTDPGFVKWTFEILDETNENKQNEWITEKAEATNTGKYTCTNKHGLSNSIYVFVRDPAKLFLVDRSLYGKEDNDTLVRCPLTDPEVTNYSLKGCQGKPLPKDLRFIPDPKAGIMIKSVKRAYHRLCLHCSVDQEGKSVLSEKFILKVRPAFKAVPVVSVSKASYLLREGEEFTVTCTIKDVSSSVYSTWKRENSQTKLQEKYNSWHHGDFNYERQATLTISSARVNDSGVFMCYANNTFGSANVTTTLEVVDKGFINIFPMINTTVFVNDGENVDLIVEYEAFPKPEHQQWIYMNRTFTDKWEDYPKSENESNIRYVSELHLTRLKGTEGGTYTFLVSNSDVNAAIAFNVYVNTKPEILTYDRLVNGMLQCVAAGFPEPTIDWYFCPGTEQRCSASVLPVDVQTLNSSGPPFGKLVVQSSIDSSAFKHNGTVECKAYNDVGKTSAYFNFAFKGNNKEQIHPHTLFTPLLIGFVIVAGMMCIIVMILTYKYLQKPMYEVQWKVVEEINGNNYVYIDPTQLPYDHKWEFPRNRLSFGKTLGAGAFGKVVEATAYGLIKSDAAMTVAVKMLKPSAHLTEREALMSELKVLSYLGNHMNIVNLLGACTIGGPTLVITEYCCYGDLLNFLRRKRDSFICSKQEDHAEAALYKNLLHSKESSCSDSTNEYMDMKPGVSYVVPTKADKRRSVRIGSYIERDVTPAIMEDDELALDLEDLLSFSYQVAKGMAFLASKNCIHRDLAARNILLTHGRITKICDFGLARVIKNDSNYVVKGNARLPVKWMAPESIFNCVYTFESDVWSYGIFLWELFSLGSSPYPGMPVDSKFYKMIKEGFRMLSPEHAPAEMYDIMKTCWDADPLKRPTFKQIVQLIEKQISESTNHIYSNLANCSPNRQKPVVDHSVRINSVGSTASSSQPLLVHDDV

In the case of `Cc1ccc(NC(=O)C2(C(=O)Nc3ccc(Nc4ncc(F)c(-c5cc(F)c6nc(C)n(C(C)C)c6c5)n4)cc3)CC2)cc1`, the inhibition [1] is reported as 36%, the half-life [2] is reported as 3 h and the inhibition [3] is reported as 7%. For the same compound, the logP [4] was 2.53, the inhibition [5] was 32% and the inhibition [6] was 81%. It also gave an inhibition [7] of 56%, a CL/F [8] of 33.3 mL/min/kg and an inhibition [9] of 0%. For the same compound, the inhibition [10] was 27%, the Activity (MDA-MB-231) was “Active” and the Tmax [11] was 2 h. The inhibition [12] was 23%, the IC50 (CDK4/Cyclin D3) was 46 nM and the inhibition [13] was 22%. For the same compound, the inhibition [14] was 0%, the inhibition (Saccharomyces cerevisiae) was 48% and the inhibition [15] was 42%. The inhibition [16] was 61%, the inhibition [17] was 0% and the inhibition [18] was 0%. It also gave an inhibition [19] of 9%.
